Bioassay records (PubChem BioAssay)
TRPC6 activator: mouse TRPC6 channel activators, primary screen, cell-based, HEK293, membrane potential dye | Short transient receptor potential channel 6 (Mus musculus), Q61143 | 310,000 compounds, 0.13% hits | HEK293-TRPC6 membrane potential dye fluorescence; active compounds read high | B-score at 10 µM;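 active means B-score of the integrated fluorescence ratio above library mean plus 3 SD, and starting fluorescence ratio within library mean plus 5 SD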;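 further: higher score means more depolarization so channel activation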
TRPC4 agonist: activators of mouse TRPC4 channel, primary screen, Fluo4 calcium, HEK293 TRPC4beta/mu-opioid cells | Fluo4 calcium fluorescence; active compounds read high | B-score at 10 µM | 310,000 compounds, 0.49% hits;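 active means B-score above 5 SD of library B-scores, and initial fluorescence ratio not above library mean plus 5 SD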;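 further: positive B-score marks a calcium rise read as TRPC4 activation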
Target sequence (Q9QUQ5 whole entry, looked up): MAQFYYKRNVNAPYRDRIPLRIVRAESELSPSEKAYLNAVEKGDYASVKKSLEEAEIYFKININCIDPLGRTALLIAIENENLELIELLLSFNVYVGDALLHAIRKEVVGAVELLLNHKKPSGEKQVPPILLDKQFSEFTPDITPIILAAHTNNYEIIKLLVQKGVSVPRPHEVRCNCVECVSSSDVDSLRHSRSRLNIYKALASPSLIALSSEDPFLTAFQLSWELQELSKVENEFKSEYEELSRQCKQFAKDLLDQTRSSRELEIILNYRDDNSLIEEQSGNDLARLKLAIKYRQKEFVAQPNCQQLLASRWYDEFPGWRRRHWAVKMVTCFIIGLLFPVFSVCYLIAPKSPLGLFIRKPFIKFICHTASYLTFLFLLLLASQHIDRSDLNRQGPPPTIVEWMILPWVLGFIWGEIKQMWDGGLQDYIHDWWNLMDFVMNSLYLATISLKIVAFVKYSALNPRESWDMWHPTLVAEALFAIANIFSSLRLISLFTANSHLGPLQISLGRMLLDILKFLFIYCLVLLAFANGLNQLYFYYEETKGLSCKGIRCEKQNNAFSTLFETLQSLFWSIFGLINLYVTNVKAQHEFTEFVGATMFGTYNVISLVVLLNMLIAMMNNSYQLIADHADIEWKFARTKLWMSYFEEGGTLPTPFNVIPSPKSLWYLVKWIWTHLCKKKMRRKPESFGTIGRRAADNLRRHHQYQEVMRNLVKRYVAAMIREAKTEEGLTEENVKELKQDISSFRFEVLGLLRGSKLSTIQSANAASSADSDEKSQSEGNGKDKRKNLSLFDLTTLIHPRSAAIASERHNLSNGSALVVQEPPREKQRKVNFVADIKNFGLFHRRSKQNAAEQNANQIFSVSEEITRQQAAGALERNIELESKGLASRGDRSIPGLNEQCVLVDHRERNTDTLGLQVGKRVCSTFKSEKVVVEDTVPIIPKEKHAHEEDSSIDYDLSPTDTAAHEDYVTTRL
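Assay system: HEK293 stable line with TRPC4beta plus mu-opioid receptor. Times: dye 45 min RT, read 110 s. Measured by: kinetic Fluo4 calcium fluorescence. Measure: B score of integrated ratio. Controls: assay buffer as low control, maximal DAMGO as high control.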
TRPC4 potent: positive allosteric modulators of TRPC4, primary screen, cell-based, mouse TRPC4beta, HEK293 mu-opioid, Fluo-4 calcium | Short transient receptor potential channel 4 (Mus musculus), Q9QUQ5 | DAMGO EC20, Fluo-4 Ca2+ flux; active compounds read high | B-score at 10 µM | 310,000 compounds, 0.42% hits;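 active means B-score of calcium response area above 5 SD of library B-scores, with initial fluorescence ratio within 5 SD of library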
TRPC6 inhibitor: mouse TRPC6 channel inhibitors, primary screen, cell-based, HEK293, membrane potential dye. 310,000 compounds, 1.1% hits. Short transient receptor potential channel 6 (Mus musculus), Q61143. AID 2553, 2010. B-score at 10 µM. ACh-evoked depolarization; active compounds read low;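 active means B-score under library mean minus 3 SD, initial fluorescence not abnormally high, positive integrated signal ratio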;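 further: B-score derived from integrated fluorescence ratio over the kinetic read; more negative B-score means stronger inhibition of depolarization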
TRPC4 block: inhibitors of mouse TRPC4 channel, primary screen, Fluo4 calcium, HEK293 TRPC4beta/mu-opioid cells; B-score at 10 µM; Short transient receptor potential channel 4 (Mus musculus), Q9QUQ5; AID 2247, 2010; 300,000 compounds, 0.39% hits; DAMGO-evoked Fluo4 calcium flux; active compounds read low;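 active means B-score over 3 SD under the library average, no early fluorescence shift, positive overall ratio signal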
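Test system – stable TRPC4beta/mu-opioid receptor HEK293 cells · Probe or stimulus – DAMGO, a submaximal dose followed by a maximal one · Dosing – one concentration per compound · Signal – Fluo4 calcium fluorescence by kinetic imaging, 5 s 1 Hz baseline · Evaluation – per-well B score of integrated baseline-normalized Fluo4 ratio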
TRPC4 spec 2: second selectivity test of TRPC6 inhibitors: effect on mouse TRPC4. shares compounds with TRPC6 inhibitor. HEK293 TRPC4/MOR, membrane potential dye fluorescence; channel activated by saturating DAMGO dose. inhibition, % at 10 µM. 920 compounds, 42% hits. AID 2776;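 active means compounds whose fluorescence signal differed from control wells by over 3 SD, either direction, in both duplicate plates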
TRPC4 spec: mouse TRPC4 modulation by TRPC6 hits, confirmation, selectivity assay for TRPC6 inhibitor project, cell-based, HEK293 TRPC4/mu-opioid, membrane potential dye; 920 compounds, 61% hits; membrane potential fluorescence; AID 2777, 2010; shares compounds with TRPC6 inhibitor; activity change, negative = inhibition, % at 10 µM;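 active means rise or fall in signal beyond 3 SD of buffer-only wells in both replicate plates, either sign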;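 further: integrated kinetic ratio of fluorescence range over baseline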
HEK293 MPD ctr 2-1: nonspecific membrane potential effects, parental HEK293, confirmation, counter-screen for TRPC6 inhibitor project, cell-based, second counter screen. shares compounds with TRPC6 inhibitor. parental HEK293 membrane potential dye fluorescence; maximal acetylcholine challenge after compound addition. signal change vs control, % at 10 µM. 920 compounds, 31% hits;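 active means membrane potential signal moving either way by over 3 SD of the maximum-effect control, in both duplicate plates, meaning non-specific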
HEK293 MPD ctr-1: membrane potential modulation in parental HEK293, confirmation, counter-screen for TRPC6 inhibitor project, cell-based; shares compounds with TRPC6 inhibitor; parental HEK293 membrane potential dye fluorescence; membrane potential signal change, % at 10 µM; 920 compounds, 60% hits; AID 2780, 2010;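 active means membrane potential signal shifting up or down by more than 3 SD of buffer-only wells, on both duplicate plates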
HEK293 MPD ctr-2: parental HEK293 membrane potential modulation, confirmation, counter-screen for TRPC6 modulator project, cell-based; shares compounds with TRPC6 inhibitor; membrane potential dye fluorescence; membrane potential signal change, % at 10 µM; 2,400 compounds, 51% hits;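 active means membrane potential signal moves up or down beyond 5 SD from buffer-only wells, on both duplicate plates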
HEK293 MPD ctr 2-2: parental HEK293 nonspecific activity of TRPC6 modulators, second screen. shares compounds with TRPC6 inhibitor. membrane potential dye fluorescence; after compound, maximal acetylcholine stimulation. inhibition, % at 10 µM. 2,400 compounds, 14% hits. AID 488926;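 active means membrane potential signal drops by more than 5 SD from the mean control signal, in both duplicate plates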
TRPC4 ctr mod: TRPC4 modulation by TRPC6 hit compounds, confirmation, selectivity assay for TRPC6 modulator project, cell-based, HEK293 TRPC4/mu-opioid, membrane potential dye, mouse | shares compounds with TRPC6 inhibitor | membrane potential fluorescence | percent change from control (negative = decrease, positive = increase), % at 10 µM | 2,400 compounds, 69% hits | AID 488927, 2010;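 active means membrane potential signal moved up or down beyond 5 SD of buffer control wells, in both duplicate plates, actives on both sides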
TRPC4/MOR inh 2: mouse TRPC4 off-target activity of TRPC6 modulators, second screen; 2,400 compounds, 55% hits; inhibition, % at 10 µM; AID 488928; HEK293 TRPC4/mu-opioid, membrane potential dye fluorescence; stimulated with maximal-effect DAMGO; shares compounds with TRPC6 inhibitor;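 active means drop in membrane potential signal beyond 5 SD of the control wells in both duplicate plates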;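 further: TRPC4 counter screen for TRPC6 hits run under conditions tuned for TRPC6 not TRPC4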
TRPC6 block conf: mouse TRPC6 channel inhibitors, confirmation, HEK293 cells, membrane potential dye, duplicate; shares compounds with TRPC6 inhibitor; ACh-evoked depolarization; inhibition, % at 10 µM; 3,300 compounds, 43% hits;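 active means fluorescence ratio falls more than 5 SD below the full-stimulation control mean, in both duplicate runs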;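 further: integrated fluorescence ratio of peak minus minimum over baseline after agonist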
TRPC6 act confirm: mouse TRPC6 channel activators, confirmation, HEK293 cells, membrane potential dye, duplicate; shares compounds with TRPC6 inhibitor; HEK293-TRPC6 membrane potential dye fluorescence, FDSS; activation, % at 10 µM; 2,800 compounds, 11% hits; AID 488961, 2010;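 active means ratio signal rise beyond 5 SD above unstimulated control wells' mean, seen in both duplicate runs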
Of the large screens only hits and unclear results are named; the others gave an inactive call (follow-up assays come after a bar, where shown). Only some compounds are listed: those with a hit (about 2.3% of all), similar ones and a draw of the others.

CCc1ccc(/C=C2/C(=O)NC(=O)N2C(C)=O)cc1	none
FC(F)Sc1ccc(-n2cc(-c3ccccc3)[n+]3c2CCC3)cc1	none
CCNc1nc(CN2CCCCC2)nc2scc(-c3ccccc3)c12	TRPC6 inhibitor -5.8 | HEK293 MPD ctr-2 inactive | HEK293 MPD ctr 2-2 inactive | TRPC4 ctr mod inactive | TRPC4/MOR inh 2 39% | TRPC6 block conf inactive | TRPC6 act confirm inactive
O=C(Nc1ccc(F)cc1F)c1cc(-c2ccco2)on1	none
CCOC(=O)N1CCC(c2cc(=O)n3[nH]c(C)c(-c4ccc(F)cc4)c3n2)CC1	TRPC6 activator 16 | HEK293 MPD ctr-2 inactive | HEK293 MPD ctr 2-2 inactive | TRPC4 ctr mod inactive | TRPC4/MOR inh 2 inactive | TRPC6 act confirm 196%
O=C1Nc2c(c(=O)[nH]c(=O)n2-c2ccc(F)cc2)C1(NS(=O)(=O)c1ccccc1)C(F)(F)F (configuration not stated)	none
COc1ccccc1CNC1CCCc2ccccc21 (configuration not stated)	TRPC6 inhibitor -7.43 | TRPC4 spec 2 inactive | TRPC4 spec 19.9% | HEK293 MPD ctr 2-1 inactive | HEK293 MPD ctr-1 9.1% | TRPC6 block conf 64.8%
COc1ccc(-c2cc3nc(C)cc(N)n3n2)cc1	TRPC6 inhibitor -5 | HEK293 MPD ctr-2 -143% | HEK293 MPD ctr 2-2 inactive | TRPC4 ctr mod -22% | TRPC4/MOR inh 2 inactive | TRPC6 block conf inactive | TRPC6 act confirm inactive
COc1ccc(N2CC(C(=O)Nc3nnc(SCC(=O)NCC4CCCO4)s3)CC2=O)cc1 (configuration not stated)	none
COc1ccc(OC)c(NC(=O)c2ccc(-c3cccs3)cc2)c1	none
CNc1nc(N)c([N+](=O)[O-])c(Nc2ccccc2OC)n1	none
O=C(c1cccc(C(F)(F)F)c1)C1CCCN(Cc2cccn2-c2ccccn2)C1 (configuration not stated)	TRPC6 inhibitor -7.5, TRPC4 block -5 | TRPC4 spec 2 35% | TRPC4 spec 18% | HEK293 MPD ctr 2-1 inactive | HEK293 MPD ctr-1 14% | TRPC6 block conf 57% | TRPC6 act confirm inactive
O=C(O)/C(=C\c1ccc2ccccc2c1)c1cccc2ccccc12	none
Cc1cc(F)ccc1S(=O)(=O)NCC(c1cccnc1)N1CCc2ccccc21 (configuration not stated)	none
CN1CCCC(C#CC(O)(c2ccccc2)c2ccccc2)C1 (configuration not stated)	TRPC6 inhibitor -8.75 | TRPC4 spec 2 inactive | TRPC4 spec inactive | HEK293 MPD ctr 2-1 inactive | HEK293 MPD ctr-1 inactive | TRPC6 block conf inactive | TRPC6 act confirm inactive
O=C(Cc1ccc(Cl)cc1)NC1CCCN(Cc2ccccc2F)C1 (configuration not stated)	none
Cc1cc(C)n(-c2nc(NCCC(C)C)c3c4c(sc3n2)COC(C)(C)C4)n1	none
COc1ccc(CCNc2c3ccccc3nc3ccccc23)cc1OC	TRPC6 inhibitor -6.8 | TRPC4 spec 2 68% | TRPC4 spec -24% | HEK293 MPD ctr 2-1 inactive | HEK293 MPD ctr-1 -412% | TRPC6 block conf inactive | TRPC6 act confirm inactive
O=C(C[n+]1cc(-c2ccccc2)n2c1CCC2)c1cccs1	none
CCOC(=O)c1ccc(NC(=O)CN(Cc2ccc(Cl)cc2)S(C)(=O)=O)cc1	TRPC6 inhibitor -6.6 | TRPC4 spec 2 inactive | TRPC4 spec -12% | HEK293 MPD ctr 2-1 inactive | HEK293 MPD ctr-1 inactive | TRPC6 block conf inactive | TRPC6 act confirm inactive
Cc1nc([N+](=O)[O-])cn1CC(=O)Nc1ccc([N+](=O)[O-])cc1	none
OCC(Cc1ccccc1)Nc1c2ccccc2nc2ccccc12 (configuration not stated)	TRPC6 inhibitor -8.99 | HEK293 MPD ctr-2 inactive | HEK293 MPD ctr 2-2 inactive | TRPC4 ctr mod -88.0% | TRPC4/MOR inh 2 69.5% | TRPC6 block conf 54.5% | TRPC6 act confirm inactive
Cc1ccc2nc(C)cc(Nc3ccc([N+](=O)[O-])cc3)c2c1	none
O=C(C[n+]1ccccc1)N1c2ccccc2Sc2ccccc21	TRPC6 inhibitor -7.86 | HEK293 MPD ctr-2 inactive | HEK293 MPD ctr 2-2 82.0% | TRPC4 ctr mod inactive | TRPC4/MOR inh 2 inactive | TRPC6 block conf 82.0% | TRPC6 act confirm inactive
